Experiments:
Canis familiaris [1] = test: Percent increase in dP/dtmax (positive inotropic activity) in anesthetized dog after administration of 50 ug/kg Intravenously; format: functional, Canis lupus familiaris
In short: (§1)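 Anesthetized dog with a catheter-tip transducer passed into the left ventricle via the carotid artery. LV pressure is differentiated to give dP/dtmax, the contractility index. There is 0.75 h equilibration after surgery. The compound is given iv in 0.9% saline (4 mL), 0.5 h after the standard agent (50 μg/kg). The cycle is repeated once control levels return, at least 0.5 h apart. The result is the % increase in dP/dtmax.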

Canis familiaris [2] = test: Relative inotropic response (50 umg/kg Intravenously) to that of 4-[4-[2-(1,1-dioxo-2-isothiazolidinyl)ethyl]-1-piperidinyl]-6,7-dimethoxyquinazoline […], in dog; format: functional, Canis lupus familiaris
In short: (§2)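 Anesthetized dog with a left-ventricular catheter introduced via the carotid artery; dP/dtmax is derived from LV pressure. The standard quinazoline (50 μg/kg iv) is given first, then the test compound iv in saline 0.5 h later, in the same dog. Relative potency = (% increase in dP/dtmax to drug ÷ % increase to standard) × (dose standard ÷ dose drug).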

Canis familiaris [3] = test: Percent increase in dP/dtmax (positive inotropic activity) in anesthetized dog after administration of 250 ug/kg Intravenously; format: functional, Canis lupus familiaris; in short: as §1
Canis familiaris [4] = test: Percent increase in dP/dtmax (positive inotropic activity) in anesthetized dog after administration of 10 micro mg/kg Intravenously; format: functional, Canis lupus familiaris; in short: as §1
Canis familiaris [5] = test: Cardiac contractility (decrease in the QA interval) in conscious dog 1 hour after oral administration (dose 1 mg/kg); format: functional, Canis lupus familiaris
In short: (§3)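 Conscious dogs; the test substance is given by gavage as a solution. The QA interval is the time from the ECG R wave to the upstroke of the arterial pressure pulse, measured by computer. It is recorded every 0.16 h from 0.5 h before dosing to 4 h after. Each point is the mean of six consecutive sets, each averaged over 8 s. The result is the change from the mean predose value.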

Canis familiaris [6] = test: Cardiac contractility (decrease in the QA interval) in conscious dog, 3 hours after oral administration (dose 1 mg/kg); format: functional, Canis lupus familiaris; in short: as §3
Canis familiaris [7] = test: Relative inotropic response (10 ug/kg Intravenously) to that of 4-[4-[2-(1,1-dioxo-2-isothiazolidinyl)ethyl]-1-piperidinyl]-6,7-dimethoxyquinazoline (5- ug/kg), in dog; format: functional, Canis lupus familiaris; in short: as §2
Canis familiaris [8] = test: Relative inotropic response (50 micro mg/kg Intravenously) to that of 4-[4-[2-(1,1-dioxo-2-isothiazolidinyl)ethyl]-1-piperidinyl]-6,7-dimethoxyquinazoline (5- ug/kg), in dog; format: functional, Canis lupus familiaris; in short: as §2
Canis familiaris [9] = test: Percent increase in dP/dtmax (positive inotropic activity) in anesthetized dog after administration of 20 ug/kg Intravenously; format: functional, Canis lupus familiaris; in short: as §1
Canis familiaris [10] = test: Relative inotropic response (20 micro mg/kg Intravenously) to that of 4-[4-[2-(1,1-dioxo-2-isothiazolidinyl)ethyl]-1-piperidinyl]-6,7-dimethoxyquinazoline (5- ug/kg), in dog; format: functional, Canis lupus familiaris; in short: as §2
Canis familiaris [11] = test: Cardiac contractility (decrease in the QA interval) in conscious dog, 3 hours after oral administration (dose 0.125 mg/kg); format: functional, Canis lupus familiaris; in short: as §3
Canis familiaris [12] = test: Cardiac contractility (decrease in the QA interval) in conscious dog 1 hour after oral administration (dose 0.125 mg/kg); format: functional, Canis lupus familiaris; in short: as §3
Canis familiaris [13] = test: Relative inotropic response (50 ug/kg Intravenously) to that of 4-[4-[2-(1,1-dioxo-2-isothiazolidinyl)ethyl]-1-piperidinyl]-6,7-dimethoxyquinazoline […], in dog; format: functional, Canis lupus familiaris; in short: as §2
Canis familiaris [14] = test: Percent increase in dP/dtmax of positive inotropic activity in conscious dog after administration of 100 ug/kg orally
Canis familiaris [15] = test: Cardiac contractility (decrease in the QA interval) in conscious dog, 3 hours after oral administration (dose 0.1 mg/kg); format: functional, Canis lupus familiaris; in short: as §3
Canis familiaris [16] = test: Percent increase in dP/dtmax (positive inotropic activity) in anesthetized dog after administration of 2 micro mg/kg Intravenously; format: functional, Canis lupus familiaris; in short: as §1
Canis familiaris [17] = test: Cardiac contractility (decrease in the QA interval) in conscious dog 1 hour after oral administration (dose 0.1 mg/kg); format: functional, Canis lupus familiaris; in short: as §3
Canis familiaris [18] = test: Percent increase in dP/dtmax of positive inotropic activity in conscious dog after administration of 25 ug/kg orally
Canis familiaris [19] = test: Relative inotropic response (2 ug/kg Intravenously) to that of 4-[4-[2-(1,1-dioxo-2-isothiazolidinyl)ethyl]-1-piperidinyl]-6,7-dimethoxyquinazoline (5- ug/kg), in dog; format: functional, Canis lupus familiaris; in short: as §2
[20] = Dissociation constant was determined; format: physicochemical
Canis familiaris [21] = test: Relative inotropic response (250 ug/kg Intravenously) to that of 4-[4-[2-(1,1-dioxo-2-isothiazolidinyl)ethyl]-1-piperidinyl]-6,7-dimethoxyquinazoline (5- ug/kg), in dog; format: functional, Canis lupus familiaris; in short: as §2
Canis familiaris [22] = test: Cardiac contractility (decrease in the QA interval) in conscious dog, 3 hours after oral administration (dose 0.25 mg/kg); format: functional, Canis lupus familiaris; in short: as §3
Canis familiaris [23] = test: Cardiac contractility (decrease in the QA interval) in conscious dog 1 hour after oral administration (dose 0.25 mg/kg); format: functional, Canis lupus familiaris; in short: as §3
Canis familiaris [24] = test: Percent increase in dP/dtmax (positive inotropic activity) in anesthetized dog after administration of 25 ug/kg Intravenously; format: functional, Canis lupus familiaris; in short: as §1
Canis familiaris [25] = test: Relative inotropic response (25 ug/kg Intravenously) to that of 4-[4-[2-(1,1-dioxo-2-isothiazolidinyl)ethyl]-1-piperidinyl]-6,7-dimethoxyquinazoline ([…]), in dog; format: functional, Canis lupus familiaris; in short: as §2

Question: With `CC1CC(O)=NN=C1c1ccc(-n2ccnc2)cc1.Cl` (configuration not stated) as the molecule, how does the “Increase in dP/dtmax” value (Canis familiaris [1]) read?
Answer: 100%

Question: And the Relative potency (Canis familiaris [2])?
Answer: 1.6

Question: For `Cc1cn(-c2cc(C)c3c(c2)CN2C(=N3)NC(=O)C2(C)C)c(C)n1`, which “Increase in dP/dtmax” value (Canis familiaris [3]) is on record?
Answer: 20%

Question: What does the source list for `Cc1cn(-c2cc(C)c3c(c2)CN2C(=N3)NC(=O)C2C)c(C)n1` (configuration not stated)?
Answer: Increase in dP/dtmax (Canis familiaris [4]): 12%; Decrease in the QA interval (Canis familiaris [5]): 9 ms; Decrease in the QA interval (Canis familiaris [6]): 15 ms; Relative inotropic potency (Canis familiaris [7]): 0.9

Question: Which “Increase in dP/dtmax” value (Canis familiaris [1]) does the source give for `O=C1CN2Cc3cc(-n4cncn4)ccc3N=C2N1` here?
Answer: 63%

Question: And the Relative inotropic potency (Canis familiaris [8])?
Answer: 1.7

Question: What does the source list for `Cc1cn(-c2ccc3c(c2)CN2CC(=O)NC2=N3)c(C)n1`?
Answer: Increase in dP/dtmax (Canis familiaris [9]): 30%; Decrease in the QA interval (Canis familiaris [5]): 6 ms; Relative inotropic potency (Canis familiaris [10]): 1.9; Decrease in the QA interval (Canis familiaris [6]): 10 ms

Question: What does the source list for `Cc1cc(-n2cncn2)cc2c1NC1=NC(=O)CN1C2`?
Answer: Increase in dP/dtmax (Canis familiaris [1]): 76%; Decrease in the QA interval (Canis familiaris [11]): 12 ms; Relative inotropic potency (Canis familiaris [8]): 3.2; Decrease in the QA interval (Canis familiaris [12]): 8 ms

Question: Which “Increase in dP/dtmax” value (Canis familiaris [1]) does the source give for `Cc1ccc(-c2ccc3c(c2)C(C)N2CC(=O)N=C2N3)c(C)n1` (configuration not stated) here?
Answer: 50%

Question: What about the “Decrease in the QA interval” value (Canis familiaris [11]) of the same molecule?
Answer: 9 ms

Question: And the Relative inotropic potency (Canis familiaris [8])?
Answer: 1.6

Question: And the “Decrease in the QA interval” value (Canis familiaris [12])?
Answer: 13 ms

Question: For `Cc1ccc(-c2ccc3c(c2)CN2CC(=O)NC2=N3)c(C)n1`, which “Increase in dP/dtmax” value (Canis familiaris [1]) is on record?
Answer: 29%

Question: What about the “Decrease in the QA interval” value (Canis familiaris [5]) of the same molecule?
Answer: 14 ms

Question: What about the Relative potency (Canis familiaris [13]) of the same molecule?
Answer: 1.3

Question: And the “Decrease in the QA interval” value (Canis familiaris [6])?
Answer: 15 ms

Question: With `Cc1cc(-n2cnnc2)cc2c1NC1=NC(=O)CN1C2` as the molecule, how does the “Increase in dP/dtmax” value (Canis familiaris [1]) read?
Answer: 24%

Question: And the Relative potency (Canis familiaris [13])?
Answer: 0.5

Question: Which “Decrease in the QA interval” value (Canis familiaris [11]) does the source give for `Cc1ccc(-c2cc(C)c3c(c2)CN2CC(=O)NC2=N3)c(C)n1` here?
Answer: 15 ms

Question: What about the “Increase in dP/dtmax” value (Canis familiaris [4]) of the same molecule?
Answer: 30%

Question: What about the Relative inotropic potency (Canis familiaris [7]) of the same molecule?
Answer: 2.7

Question: What about the “Decrease in the QA interval” value (Canis familiaris [12]) of the same molecule?
Answer: 15 ms

Question: With `Cc1cn(-c2cc(C)c3c(c2)CN2CC(=O)NC2=N3)c(C)n1` as the molecule, how does the “Increase in dP/dtmax” value (Canis familiaris [14]) read?
Answer: 50%

Question: What about the “Decrease in the QA interval” value (Canis familiaris [15]) of the same molecule?
Answer: 15 ms

Question: What about the “Increase in dP/dtmax” value (Canis familiaris [16]) of the same molecule?
Answer: 23%

Question: What about the “Decrease in the QA interval” value (Canis familiaris [17]) of the same molecule?
Answer: 5 ms

Question: And the “Increase in dP/dtmax” value (Canis familiaris [18])?
Answer: 20%

Question: What about the Relative inotropic potency (Canis familiaris [19]) of the same molecule?
Answer: 7.8

Question: For `O=C1CN2Cc3ccccc3N=C2N1`, which pKa [20] is on record?
Answer: 10.9

Question: What about the “Increase in dP/dtmax” value (Canis familiaris [3]) of the same molecule?
Answer: 24%

Question: What about the Relative inotropic potency (Canis familiaris [21]) of the same molecule?
Answer: 0.1

Question: Which “Decrease in the QA interval” value (Canis familiaris [22]) does the source give for `Cc1[nH]c(=O)c(C#N)cc1-c1ccncc1` [MILRINONE] here?
Answer: 7 ms

Question: And the “Decrease in the QA interval” value (Canis familiaris [23])?
Answer: 13 ms

Question: What about the “Increase in dP/dtmax” value (Canis familiaris [24]) of the same molecule?
Answer: 46%

Question: And the Relative potency (Canis familiaris [25])?
Answer: 1.6

Question: Which pKa [20] does the source give for `Cc1cn(-c2cc(C)c3[nH]c(=O)ccc3c2)c(C)n1` [NANTERINONE] here?
Answer: 11.2

Question: What does the source list for `C[C@@H]1C(=O)NC2=Nc3cccc(Cl)c3CN21` [QUAZINONE]?
Answer: Increase in dP/dtmax (Canis familiaris [3]): 66%; Relative inotropic potency (Canis familiaris [21]): 0.3

From ChEMBL document CHEMBL1124579, “7-Heteroaryl-1,2,3,5-tetrahydroimidazo[2,1-b]quinazolin -2(1H)-one derivatives with cardiac stimulant activity” (J Med Chem, 1989)
